Nine molecules from ChEMBL document CHEMBL2346607, “Borrelidin analogues with antimalarial activity: design, synthesis and biological evaluation against Plasmodium falciparum parasites” (Bioorg Med Chem Lett, 2013) can be followed below.

Data set [1] in a line: Selectivity index, ratio of IC50 for human […] cells to IC50 for Plasmodium falciparum FCR-3. In kind it is toxicity, cell-based. As to conditions: […] cells (cytotoxicity) versus Plasmodium falciparum FCR-3, read-out: Ratio IC50. Summed up: (§1)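 SI is the MRC-5 cytotoxicity IC50 (ng/mL) divided by the antimalarial IC50 (ng/mL) against the FCR3 or K1 strain. Both IC50s come from the same in vitro test series.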

The nature of data set [2]: Selectivity index, ratio of IC50 for human […] cells to IC50 for Plasmodium falciparum K1. In kind it is toxicity, cell-based. As to conditions: MCR5 cells (cytotoxicity) versus Plasmodium falciparum K1, read-out: Ratio IC50. Summed up: as §1
Data set [3] in a line: Cytotoxicity against human […] cells after 7 days by MTT assay. As to conditions: 168 h. In kind it is cell-based. Summed up:
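Cytotoxicity was tested on MRC-5, a human diploid embryonic cell line. The value is reported as an IC50 in ng/mL.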
In general terms: Tetrazolium assays rely on reduction of a dye to a coloured formazan, in cell work by metabolically active cells.

In data set [4] the test system is Plasmodium falciparum. The experiment in a line: Antimalarial activity against Plasmodium falciparum K1 infected in human erythrocytes after 72 hrs by lactate dehydrogenase assay. The format is functional, organism-based. As to conditions: K1, 72 h. Summed up:
(§2)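 In vitro assay against the P. falciparum strains K1 (drug-resistant) and FCR3 (drug-sensitive). The value is reported as an IC50 in ng/mL.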

Data set [5] relates to Plasmodium falciparum. The experiment in a line: Antimalarial activity against Plasmodium falciparum FCR-3 infected in human erythrocytes after 72 hrs by lactate dehydrogenase assay. As to conditions: FCR-3/Gambia. In kind it is functional, cell-based. Summed up:
as §2

≈ marks a conversion by molar mass, not a printed value.

Usually IC50 stands for the concentration that gives 50% inhibition.

Consider `C[C@@H]1C[C@H](C)C[C@H](C)[C@@H](O)CC(=O)O[C@H]([C@@H]2CCC[C@H]2C(=O)N[C@@H](CC(N)=O)C(=O)O)C/C=C/C=C(/C#N)[C@H](O)[C@@H](C)C1`, for which the values for the selectivity ratio in data set [1] and in data set [2] were > 124 and > 172, respectively. Moreover, the values for the IC50 in data set [3], in data set [4] and in data set [5] were > 1000 µg/mL, 580 ng/mL (≈ 0.961 µM) and 0.81 µg/mL (≈ 1.34 µM), respectively.

On to `CC(C)SC(=O)[C@@H]1CCC[C@H]1[C@@H]1C/C=C/C=C(/C#N)[C@H](O)[C@@H](C)C[C@H](C)C[C@H](C)C[C@H](C)[C@@H](O)CC(=O)O1`, for which the selectivity ratio in data set [1] worked out at 142; in data set [2], 172. For the same molecule, the concentration for half-maximal inhibition (IC50) in data set [3] was determined as 10.2 µg/mL (≈ 18.6 µM); in data set [4], 59 ng/mL (≈ 0.108 µM); in data set [5], 0.072 µg/mL (≈ 0.131 µM).

Take `C[C@@H]1C[C@H](C)C[C@H](C)[C@@H](O)CC(=O)O[C@H]([C@@H]2CCC[C@H]2C(=O)OCc2cn(CSc3ccccc3)nn2)C/C=C/C=C(/C#N)[C@H](O)[C@@H](C)C1`: the results for the selectivity ratio in data set [1] and in data set [2] were 19800 and 542000, respectively. Moreover, the IC50 was determined as 16.8 µg/mL (≈ 24.2 µM) in data set [3], 0.031 ng/mL (≈ 4.47e-05 µM) in data set [4] and 0.00085 µg/mL (≈ 0.00123 µM) in data set [5].

In the case of `C[C@@H]1C[C@H](C)C[C@H](C)[C@@H](O)CC(=O)O[C@H]([C@@H]2CCC[C@H]2C(=O)N[C@@H](Cc2ccc(O)cc2)C(=O)O)C/C=C/C=C(/C#N)[C@H](O)[C@@H](C)C1`, the results for the selectivity ratio in data set [1] and in data set [2] were 197 and 206, respectively. The results for the IC50 in data set [3], in data set [4] and in data set [5] were 33.4 µg/mL (≈ 51.2 µM), 163 ng/mL (≈ 0.25 µM) and 0.17 µg/mL (≈ 0.26 µM), respectively.

With `CCSC(=O)[C@@H]1CCC[C@H]1[C@@H]1C/C=C/C=C(/C#N)[C@H](O)[C@@H](C)C[C@H](C)C[C@H](C)C[C@H](C)[C@@H](O)CC(=O)O1`, the selectivity ratio in data set [1] is 1340; in data set [2], 1570. Moreover, the values for the IC50 in data set [3], in data set [4] and in data set [5] were 12.7 µg/mL (≈ 23.8 µM), 8 ng/mL (≈ 0.015 µM) and 0.01 µg/mL (≈ 0.0187 µM), respectively.

In the case of `C[C@@H]1C[C@H](C)C[C@H](C)[C@@H](O)CC(=O)O[C@H]([C@@H]2CCC[C@H]2C(=O)Sc2ccccc2)C/C=C/C=C(/C#N)[C@H](O)[C@@H](C)C1`, the figures for the selectivity ratio in data set [1] and in data set [2] were 6 and 9, respectively. In addition, the IC50 in data set [3] was found to be 0.98 µg/mL (≈ 1.68 µM); in data set [4], 107 ng/mL (≈ 0.184 µM); in data set [5], 0.16 µg/mL (≈ 0.275 µM).

Consider `C[C@@H]1C[C@H](C)C[C@H](C)[C@@H](O)CC(=O)O[C@H]([C@@H]2CCC[C@H]2C(=O)OCc2cn(-c3ccc(C(=O)O)cc3)nn2)C/C=C/C=C(/C#N)[C@H](O)[C@@H](C)C1`, for which the selectivity ratio was determined as 209 in data set [1] and 267 in data set [2]. In addition, the IC50 in data set [3] worked out at 10.1 µg/mL (≈ 14.6 µM); in data set [4], 37.8 ng/mL (≈ 0.0547 µM); in data set [5], 0.0485 µg/mL (≈ 0.0702 µM).

Regarding `CCCCSC(=O)[C@@H]1CCC[C@H]1[C@@H]1C/C=C/C=C(/C#N)[C@H](O)[C@@H](C)C[C@H](C)C[C@H](C)C[C@H](C)[C@@H](O)CC(=O)O1`, the selectivity ratio in data set [1] and in data set [2] was 12 in each case. Further, the IC50 in data set [3] is 2 µg/mL (≈ 3.56 µM); in data set [4], 163 ng/mL (≈ 0.29 µM); in data set [5], 0.17 µg/mL (≈ 0.303 µM).

Turning to `COC(=O)[C@@H]1CCC[C@H]1[C@@H]1C/C=C/C=C(/C#N)[C@H](O)[C@@H](C)C[C@H](C)C[C@H](C)C[C@H](C)[C@@H](O)CC(=O)O1`, the selectivity ratio in data set [1] and in data set [2] was 1460 in each case. The values for the half-inhibitory concentration (IC50) in data set [3], in data set [4] and in data set [5] were 14.6 µg/mL (≈ 29 µM), 10 ng/mL (≈ 0.0199 µM) and 0.01 µg/mL (≈ 0.0199 µM), respectively.
